In ChEMBL document CHEMBL1268877, “Novel rhodanine derivatives induce growth inhibition followed by apoptosis” (Bioorg Med Chem Lett, 2010) one finds Activity, IC50 and inhibition data, which are given here for 3 compounds.

The test system of data set [1] is CCRF-CEM. In words: Cytotoxicity against human CEM cells at 10 to 250 uM by trypan blue assay. The data set is classed as functional, cell-based. The following applies: TDE = time-dependent effect. The method in brief: (§1)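 Trypan blue exclusion on CEM T-cell leukemia cells given 10, 50, 100 or 250 µM compound (DMSO as vehicle control); live cells counted every 24 h after addition until control culture reached stationary phase; independent experiments; IC50 estimated at 48 and 72 h.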

For data set [2], the system named is CCRF-CEM. Kind of data set: Cytotoxicity against human CEM cells after 24 to 72 hrs by LDH release assay. The data set is classed as functional, cell-based. The essentials:
(§2)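 LDH release measured at 490 nm from CEM cells exposed to 10, 50, 100 and 250 µM compound for 24, 48 and 72 h; expressed as percent LDH release; SD from three independent experiments.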
Background: LDH leaks from cells whose membrane has failed.

The test system of data set [3] is CCRF-CEM. In words: Cytotoxicity against human CEM cells after 72 hrs by trypan blue assay. The data set is classed as functional, cell-based. The method in brief:
as §1

The subject of data set [4] is CCRF-CEM. Kind of data set: Induction of cell cycle arrest in human CEM cells assessed as decrease in accumulation at G2/M phase at 10 to 250 uM after 48 hrs by propidium iodide staining-based FACS analysis. The data set is classed as functional. The method in brief:
(§3)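 CEM cells treated 48 h with 10, 20, 50, 100 or 250 µM compound or DMSO vehicle, then fixed, stained with propidium iodide and analysed by flow cytometry (10,000 cells per sample); percent cells in subG1, G1, S and G2/M quantified; SD from three independent experiments.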
(Flow cytometry measures light scatter and fluorescence of single cells or particles in a stream.)

Data set [5] relates to CCRF-CEM. Kind of data set: Cytotoxicity against human CEM cells at 10 to 250 uM by LDH release assay. The data set is classed as functional, cell-based. The following applies: TDE = time-dependent effect. The essentials:
as §2

The test system of data set [6] is CCRF-CEM. In words: Cytotoxicity against human CEM cells at 10 uM after 24 to 48 hrs by MTT assay. The data set is classed as functional, cell-based. The method in brief:
(§4)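 CEM T-cell leukemia cells cultured with 10, 50, 100 and 250 µM compound (DMSO vehicle control), harvested after 24 and 48 h for MTT assay; percent viable cells calculated taking DMSO-treated cells as 100%; SD from three independent experiments.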
(Tetrazolium assays rely on reduction of a dye to a coloured formazan, in cell work by metabolically active cells.)

Data set [7] has as its system CCRF-CEM. Kind of data set: Induction of apoptosis in human CEM cells assessed as chromosomal DNA fragmentation at 20 uM after 72 hrs by agarose gel electrophoresis. The data set is classed as functional, cell-based. The essentials: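 Chromosomal DNA extracted from CEM cells treated with 20 µM compound and harvested at 12, 24, 36, 48 and 72 h (DMSO control), then resolved on 1% agarose gel beside a 2-log DNA ladder.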

For data set [8], the system named is CCRF-CEM. In words: Cytotoxicity against human CEM cells assessed as mild induction of ROS production at 20 uM after 4 hrs by H2DCFDA staining-based flow cytometry. The data set is classed as functional, cell-based. The essentials: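 CEM cells treated with 20 µM compound for 1, 2 and 4 h; ROS production quantified by flow cytometry, with unstained and dye-stained cells as references and H2O2 as positive control.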

The subject of data set [9] is CCRF-CEM. Kind of data set: Induction of cell cycle arrest in human CEM cells assessed as accumulation at subG1 phase at 10 to 250 uM after 48 hrs by propidium iodide staining-based FACS analysis. The data set is classed as functional. The method in brief: as §3
Data set [10] has as its system CCRF-CEM. In words: Induction of cell cycle arrest in human CEM cells assessed as decrease in accumulation at G1 phase at 10 to 250 uM after 48 hrs by propidium iodide staining-based FACS analysis. The data set is classed as functional. The essentials:
as §3

Data set [11] concerns CCRF-CEM. Kind of data set: Cytotoxicity against human CEM cells after 48 hrs by trypan blue assay. The data set is classed as functional, cell-based. The method in brief:
as §1

Data set [12] can be described thus: Cytotoxicity against human 8E5 cells at 250 uM after 24 to 48 hrs by MTT assay. The data set is classed as cell-based.
Data set [13] concerns CCRF-CEM. In words: Cytotoxicity against human CEM cells after 6 days by trypan blue assay. The data set is classed as functional, cell-based. The method in brief: as §1
Data set [14] has as its system CCRF-CEM. Kind of data set: Antiproliferative activity against human CEM cells assessed as inhibition of [3H]thymidine incorporation at 10 to 250 uM after 24 to 48 hrs by scintillation counting. The data set is classed as functional, cell-based. The essentials:
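[3H]-thymidine added to CEM T-cell leukemia cells treated with 10, 50, 100 or 250 µM compound; radioactive counts per minute (cpm) calculated and plotted; data from independent experiments.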

The subject of data set [15] is CCRF-CEM. In words: Induction of cell cycle arrest in human CEM cells assessed as accumulation at S phase at 10 to 50 uM after 48 hrs by propidium iodide staining-based FACS analysis. The data set is classed as functional. The method in brief:
as §3

Data set [16] deals with CCRF-CEM. In words: Cytotoxicity against human CEM cells at 250 uM after 6 days by trypan blue assay. The data set is classed as functional, cell-based. The method in brief:
as §1

Data set [17] in a line: Cytotoxicity against human 8E5 cells at 10 to 250 uM after 24 to 48 hrs by MTT assay. The data set is classed as cell-based.
Data set [18] relates to CCRF-CEM. In words: Cytotoxicity against human CEM cells at 10 to 250 uM after 24 to 48 hrs by MTT assay. The data set is classed as functional, cell-based. The method in brief:
as §4

Activity calls are given as the source filed them. The calls are words filed in the database; no cut-off is given here.

Take `CCN1C(=O)/C(=C\c2ccccc2)SC1=S`: the Activity entry with CCRF-CEM [1] was “tde”; in the data set on CCRF-CEM [2], “Dose-dependent effect”; with CCRF-CEM [5] it was “tde”; in data set [12], “Toxic”; in the data set with CCRF-CEM [13], “Dose-dependent effect”. In addition, the IC50 (as a rule, the midpoint of a concentration-inhibition curve) in the data set with CCRF-CEM [3] is 6 µM; in the data set on CCRF-CEM [11], 8 µM. Moreover, the outcome in the data set with CCRF-CEM [4], in the data set on CCRF-CEM [6], in the data set with CCRF-CEM [7], in the data set on CCRF-CEM [8], in the data set on CCRF-CEM [9] and in the data set with CCRF-CEM [10] was Active. The outcome with CCRF-CEM [15] and with CCRF-CEM [16] was Active. Also, the inhibition result in the data set with CCRF-CEM [14] was “Active”.

For `CCN1C(=O)C(=C(C)C)OC1=S`, the Activity result was “tde” in the data set on CCRF-CEM [1], “Non-toxic” in data set [17] and “Dose-dependent effect” in the data set with CCRF-CEM [13]. Also, the 50% inhibitory concentration (IC50) in the data set with CCRF-CEM [3] amounted to 50 µM; with CCRF-CEM [11], 80 µM. In addition, the outcome with CCRF-CEM [18] and with CCRF-CEM [16] was Active.

Turning to `CC(C)=C1C(=O)N(C)C(=S)N1C`, the Activity entry in the data set on CCRF-CEM [1] was “tde”; in [17], “Non-toxic”; with CCRF-CEM [13] it was “Dose-dependent effect”. The IC50 with CCRF-CEM [3] was determined as 40 µM; with CCRF-CEM [11], 70 µM. Moreover, the result with CCRF-CEM [18] and in the data set with CCRF-CEM [16] was Active.
